Source: ChEMBL document CHEMBL1138529, “Efficacy, pharmacokinetics, and metabolism of tetrahydroquinoline inhibitors of Plasmodium falciparum protein farnesyltransferase” (Antimicrob Agents Chemother, 2007)
Calls of active or inactive are those of the source.

Experiments:
[1] = Elimination half life in Sprague-Dawley rat at 2 mg/kg, iv; format: ADME, organism-based; set-up: dose 2 mg/kg, route intravenous; conditions: in vivo, read-out: beta t1/2
Outline: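 Three female Sprague-Dawley rats per group (10–12 weeks), jugular-vein catheterized; 2 mg/kg in 3% EtOH-7% Tween 80-90% normal saline given through the catheter. Plasma drawn from the catheter at set times, acetonitrile extraction with internal standard, LC/MS quantification.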

[2] = biological target: Muscarinic acetylcholine receptor M1 (Homo sapiens) (UniProt P11229); assay: Inhibition of muscarinic M1 receptor at 10 uM
Outline: (§1)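 Radioligand displacement at a contract lab across a panel of 50 receptors, ion channels and transporters, single test concentration 10 μM; loss of specific ligand binding reported as percent, with >50% decrease counted as significant.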

[3] = Cmax in Sprague-Dawley rat at 50 mg/kg, po; format: ADME, organism-based; set-up: dose 50 mg/kg, route oral; conditions: in vivo
Outline: (§2)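 50 mg/kg by oral gavage in 3% EtOH-7% Tween 80-90% normal saline to groups of three females (BALB/c mice, 8–10 weeks, tail bleed; Sprague-Dawley rats, 10–12 weeks, saphenous vein). Plasma extracted with acetonitrile/internal standard, LC/MS; means of three animals. Oral elimination half-life depends on absorption rate as well as elimination.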

[4] = test system: Rattus norvegicus; assay: Toxicity in Plasmodium berghei NK65 infected Sprague-Dawley rat assessed as effect on white blood cell differentials at 50 mg/kg, perorally administered every 12 hrs for 3 days; format: organism-based; set-up: dose 50 mg/kg, route oral; conditions: in vivo, po
Outline: (§3)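 Female Sprague-Dawley rats, 10-12 weeks, n = 3 per schedule. Dosed 50 mg/kg by oral gavage every 8 h or every 12 h for 72 h. At the end of dosing, blood was sent to a clinical laboratory for complete blood counts, white cell differentials, electrolytes, glucose, renal function, liver enzymes and cholesterol.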

[5] = biological target: Neuropeptide Y receptor type 1 (Homo sapiens) (UniProt P25929); assay: Inhibition of neuropeptide Y1 receptor at 10 uM; outline: as §1
[6] = biological target: Adenosine receptor A1 (Homo sapiens) (UniProt P30542); assay: Inhibition of adenosine A1 receptor at 10 uM
Outline: (§4)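 Radioligand displacement screen by a contractor across 50 receptors, ion channels and transporters, test compound at 10 μM; decrease in specific ligand binding expressed as percentage, with >50% decrease taken as significant.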

[7] = test system: Rattus norvegicus; assay: Toxicity in Plasmodium berghei NK65 infected Sprague-Dawley rat assessed as effect on renal function at 50 mg/kg, perorally administered every 12 hrs for 3 days; format: organism-based; set-up: dose 50 mg/kg, route oral; conditions: in vivo, po, in the assay text read “every 8 hrs” for “every 12 hrs”; outline: as §3
[8] = biological target: D(2) dopamine receptor (Homo sapiens) (UniProt P14416); assay: Inhibition of dopamine D2S receptor at 10 uM; outline: as §1
[9] = biological target: B2 bradykinin receptor (Homo sapiens) (UniProt P30411); assay: Inhibition of bradykinin B2 receptor at 10 uM; outline: as §1
[10] = biological target: Galanin receptor type 2 (Homo sapiens) (UniProt O43603); assay: Inhibition of Galanin receptor type 2 at 10 uM; outline: as §4
[11] = Inhibition of Plasmodium falciparum protein farnesyltransferase by SPA method
[12] = Inhibition of alpha1 adrenergic receptor at 10 uM
Outline: (§5)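 Radioligand displacement screen at a 10 μM test concentration, run by a contract lab across a panel of 50 receptors, pharmacologically active ion channels and transporters. The read-out is the decrease in specific radiolabeled ligand binding, expressed as a percentage. A decrease above 50% was considered significant.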

[13] = biological target: Histamine H1 receptor (Homo sapiens) (UniProt P35367); assay: Inhibition of histamine H1 receptor at 10 uM; outline: as §1
[14] = test system: Salmonella typhimurium; assay: Genotoxicity in Salmonella enterica serovar Typhimurium TA98 assessed as increase in number of revertants in presence of rat liver S9 fraction by Ames test; format: toxicity, organism-based; conditions: salmonella enterica subsp. enterica serovar typhimurium
Outline: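 Liquid-culture Ames assay run by a contractor: S. Typhimurium TA98 and TA100 exposed for 96 h in histidine-free medium, with and without rat liver S9, at 5, 10, 50 and 100 μM (plus higher concentrations); growth read spectrophotometrically by pH-indicator colour change. Parallel bacterial cytotoxicity assay at same concentrations.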

[15] = test system: Salmonella typhimurium; assay: Toxicity against Salmonella enterica serovar Typhimurium TA100; format: organism-based, Salmonella enterica subsp. enterica serovar Typhimurium; conditions: in vivo
Outline: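 Ames fluctuation test in S. Typhimurium TA98 (frameshift) and TA100 (base substitution), with and without rat liver S9. Tested at 5, 10, 50 and 100 μM plus higher concentrations, 48 wells each, in histidine-free liquid medium for 96 h. Growth read spectrophotometrically by pH-indicator color change. Bacterial cytotoxicity assayed in parallel at the same concentrations.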

[16] = test system: Rattus norvegicus; assay: Toxicity in Plasmodium berghei NK65 infected Sprague-Dawley rat assessed as effect on glucose levels at 50 mg/kg, perorally administered every 8 hrs for 3 days; format: organism-based; set-up: dose 50 mg/kg, route oral; conditions: in vivo, po; outline: as §3
[17] = test system: Rattus norvegicus; assay: Toxicity in Plasmodium berghei NK65 infected Sprague-Dawley rat assessed as effect on blood counts at 50 mg/kg, perorally administered every 12 hrs for 3 days; format: organism-based; set-up: dose 50 mg/kg, route oral; conditions: in vivo, po; outline: as §3
[18] = Inhibition of Sodium channel site 2 at 10 uM; outline: as §5
[19] = biological target: Sodium-dependent noradrenaline transporter (Homo sapiens) (UniProt P23975); assay: Inhibition of NET at 10 uM; outline: as §4
[20] = biological target: Alpha-2A adrenergic receptor (Homo sapiens) (UniProt P08913); assay: Inhibition of alpha2 adrenergic receptor at 10 uM; outline: as §1
[21] = biological target: C-C chemokine receptor type 1 (Homo sapiens) (UniProt P32246); assay: Inhibition of CCR1 receptor at 10 uM; outline: as §4
[22] = test system: Rattus norvegicus; assay: Toxicity in Plasmodium berghei NK65 infected Sprague-Dawley rat assessed as effect on liver enzyme levels at 50 mg/kg, perorally administered every 12 hrs for 3 days; format: organism-based; set-up: dose 50 mg/kg, route oral; conditions: in vivo, po, in the assay text read “every 8 hrs” for “every 12 hrs”; outline: as §3
[23] = Elimination half life in Sprague-Dawley rat at 50 mg/kg, po; format: ADME, organism-based; set-up: dose 50 mg/kg, route oral; conditions: in vivo, read-out: beta t1/2; outline: as §2
[24] = biological target: Adenosine A2A receptor (Homo sapiens) (UniProt P29274); assay: Inhibition of adenosine A2A receptor at 10 uM
[25] = test system: Plasmodium falciparum; assay: Antiplasmodial activity against chloroquine-sensitive Plasmodium falciparum 3D7 by [3H]hypoxanthine uptake; format: functional; conditions: read-out: ED50 (the source's name)
Outline: (§6)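 Asynchronous cultures at 0.5% parasitemia and 0.5% hematocrit in RPMI 1640 with 20% heat-inactivated human A+ plasma, exposed to serially diluted inhibitor (top final 5 μM, from DMSO stock) under 5% CO2/5% O2/90% N2 at 37°C for 48 h. [3H]hypoxanthine was then added for 24 h and harvested counts were background-subtracted against DMSO-only controls. ED50 came from linear regression, as the mean of duplicates.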

[26] = test system: Plasmodium falciparum; assay: Antiplasmodial activity against chloroquine-resistant Plasmodium falciparum K1 by [3H]hypoxanthine uptake; format: functional; conditions: read-out: ED50 (the source's name); outline: as §6
[27] = biological target: 5-hydroxytryptamine receptor 5A (Homo sapiens) (UniProt P47898); assay: Inhibition of 5HT5A receptor at 10 uM; outline: as §4
[28] = Permeability from apical to basolateral side in human Caco-2 cells; format: ADME, cell-based; conditions: read-out: permeability
[29] = test system: Plasmodium berghei; assay: Antiplasmodial activity as reduced parasitaemia against Plasmodium berghei NK65 infected Sprague-Dawley rat at 50 mg/kg every 8 hrs peroral dose for 3 days
[30] = biological target: Nociceptin receptor (Homo sapiens) (UniProt P41146); assay: Inhibition of ORL1 receptor at 10 uM; outline: as §4
[31] = Inhibition of dopamine GABA receptor at 10 uM; outline: as §5

Sequence of D(2) dopamine receptor (Homo sapiens) (P14416 whole entry): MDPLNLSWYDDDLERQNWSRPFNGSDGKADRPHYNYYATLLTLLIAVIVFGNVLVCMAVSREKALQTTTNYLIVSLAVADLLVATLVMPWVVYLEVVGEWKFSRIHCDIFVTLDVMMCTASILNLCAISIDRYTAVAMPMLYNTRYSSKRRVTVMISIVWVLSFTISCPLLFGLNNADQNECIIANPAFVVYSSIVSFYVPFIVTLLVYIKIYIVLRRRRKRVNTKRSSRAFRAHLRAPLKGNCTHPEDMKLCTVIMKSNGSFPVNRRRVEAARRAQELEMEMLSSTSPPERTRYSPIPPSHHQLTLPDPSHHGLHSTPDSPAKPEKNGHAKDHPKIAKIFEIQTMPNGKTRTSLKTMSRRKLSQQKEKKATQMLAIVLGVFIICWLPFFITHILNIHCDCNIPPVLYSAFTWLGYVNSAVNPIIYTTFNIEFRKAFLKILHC
Sequence of Neuropeptide Y receptor type 1 (Homo sapiens) (P25929 whole entry): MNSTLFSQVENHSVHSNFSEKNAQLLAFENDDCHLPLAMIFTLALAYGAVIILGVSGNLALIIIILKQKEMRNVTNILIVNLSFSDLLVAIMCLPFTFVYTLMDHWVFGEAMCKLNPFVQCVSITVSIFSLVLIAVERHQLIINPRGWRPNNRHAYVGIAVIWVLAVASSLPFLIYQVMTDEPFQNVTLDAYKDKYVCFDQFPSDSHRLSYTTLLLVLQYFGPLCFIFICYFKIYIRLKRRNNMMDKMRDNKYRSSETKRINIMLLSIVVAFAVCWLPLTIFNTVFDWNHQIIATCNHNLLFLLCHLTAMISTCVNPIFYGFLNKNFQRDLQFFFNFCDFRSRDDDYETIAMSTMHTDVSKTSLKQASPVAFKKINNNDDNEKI
Sequence of B2 bradykinin receptor (Homo sapiens) (P30411 whole entry): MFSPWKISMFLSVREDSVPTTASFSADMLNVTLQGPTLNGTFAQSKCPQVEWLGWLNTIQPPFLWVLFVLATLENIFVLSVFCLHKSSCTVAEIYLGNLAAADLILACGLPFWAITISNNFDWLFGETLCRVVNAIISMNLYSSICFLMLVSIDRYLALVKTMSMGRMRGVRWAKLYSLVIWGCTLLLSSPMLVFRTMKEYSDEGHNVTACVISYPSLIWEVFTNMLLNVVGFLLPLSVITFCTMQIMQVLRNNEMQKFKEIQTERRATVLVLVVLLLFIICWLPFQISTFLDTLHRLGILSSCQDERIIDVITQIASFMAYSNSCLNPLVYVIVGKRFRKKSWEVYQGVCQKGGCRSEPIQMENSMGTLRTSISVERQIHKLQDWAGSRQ
Sequence of Alpha-2A adrenergic receptor (Homo sapiens) (P08913 whole entry): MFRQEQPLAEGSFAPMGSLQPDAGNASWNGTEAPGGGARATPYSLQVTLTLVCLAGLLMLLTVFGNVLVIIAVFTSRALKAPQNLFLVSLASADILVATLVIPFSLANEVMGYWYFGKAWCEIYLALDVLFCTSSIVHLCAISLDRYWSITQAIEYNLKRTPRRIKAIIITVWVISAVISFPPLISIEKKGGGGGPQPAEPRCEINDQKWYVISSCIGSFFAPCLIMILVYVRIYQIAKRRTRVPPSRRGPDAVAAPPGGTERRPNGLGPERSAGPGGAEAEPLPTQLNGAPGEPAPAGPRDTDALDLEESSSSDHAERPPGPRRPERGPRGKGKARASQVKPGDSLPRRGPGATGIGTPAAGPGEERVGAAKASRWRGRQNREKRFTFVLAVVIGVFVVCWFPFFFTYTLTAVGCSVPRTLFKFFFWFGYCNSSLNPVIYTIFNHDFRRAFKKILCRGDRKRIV
Sequence of Histamine H1 receptor (Homo sapiens) (P35367 whole entry): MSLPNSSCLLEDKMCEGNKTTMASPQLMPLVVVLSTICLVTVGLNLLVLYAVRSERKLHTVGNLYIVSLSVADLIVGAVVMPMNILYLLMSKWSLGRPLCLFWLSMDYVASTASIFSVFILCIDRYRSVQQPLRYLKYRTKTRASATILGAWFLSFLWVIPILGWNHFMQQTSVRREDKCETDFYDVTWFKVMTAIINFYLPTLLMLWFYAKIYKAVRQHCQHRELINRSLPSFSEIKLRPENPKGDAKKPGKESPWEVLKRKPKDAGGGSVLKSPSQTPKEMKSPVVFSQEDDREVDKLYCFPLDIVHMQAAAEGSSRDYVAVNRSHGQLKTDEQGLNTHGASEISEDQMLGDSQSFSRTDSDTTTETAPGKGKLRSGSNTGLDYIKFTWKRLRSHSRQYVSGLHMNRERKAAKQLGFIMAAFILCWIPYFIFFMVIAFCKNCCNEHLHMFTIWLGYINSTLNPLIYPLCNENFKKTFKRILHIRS
Sequence of Muscarinic acetylcholine receptor M1 (Homo sapiens) (P11229 whole entry): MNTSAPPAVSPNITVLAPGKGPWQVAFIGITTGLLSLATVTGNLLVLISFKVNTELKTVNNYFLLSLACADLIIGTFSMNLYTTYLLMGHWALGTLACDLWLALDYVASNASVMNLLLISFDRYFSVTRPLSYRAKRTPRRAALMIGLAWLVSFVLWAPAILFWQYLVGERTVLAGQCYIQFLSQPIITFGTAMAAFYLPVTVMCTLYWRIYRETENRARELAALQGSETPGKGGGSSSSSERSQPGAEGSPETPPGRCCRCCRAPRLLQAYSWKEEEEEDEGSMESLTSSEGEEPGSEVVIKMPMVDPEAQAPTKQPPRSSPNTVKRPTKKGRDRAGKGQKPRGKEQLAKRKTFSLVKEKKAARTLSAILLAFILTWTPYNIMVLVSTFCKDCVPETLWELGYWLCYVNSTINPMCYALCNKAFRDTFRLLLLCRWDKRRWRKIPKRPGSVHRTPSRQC
Sequence of Adenosine receptor A1 (Homo sapiens) (P30542 whole entry): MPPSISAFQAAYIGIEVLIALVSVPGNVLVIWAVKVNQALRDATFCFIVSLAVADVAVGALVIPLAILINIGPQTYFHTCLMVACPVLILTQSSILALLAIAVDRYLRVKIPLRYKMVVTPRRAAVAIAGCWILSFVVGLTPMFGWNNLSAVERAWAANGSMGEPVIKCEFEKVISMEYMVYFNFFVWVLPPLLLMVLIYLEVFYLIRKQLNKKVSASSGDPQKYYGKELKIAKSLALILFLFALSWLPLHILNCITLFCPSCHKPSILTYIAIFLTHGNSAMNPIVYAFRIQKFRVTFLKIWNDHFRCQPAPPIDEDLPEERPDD
Sequence of Sodium-dependent noradrenaline transporter (Homo sapiens) (P23975 whole entry): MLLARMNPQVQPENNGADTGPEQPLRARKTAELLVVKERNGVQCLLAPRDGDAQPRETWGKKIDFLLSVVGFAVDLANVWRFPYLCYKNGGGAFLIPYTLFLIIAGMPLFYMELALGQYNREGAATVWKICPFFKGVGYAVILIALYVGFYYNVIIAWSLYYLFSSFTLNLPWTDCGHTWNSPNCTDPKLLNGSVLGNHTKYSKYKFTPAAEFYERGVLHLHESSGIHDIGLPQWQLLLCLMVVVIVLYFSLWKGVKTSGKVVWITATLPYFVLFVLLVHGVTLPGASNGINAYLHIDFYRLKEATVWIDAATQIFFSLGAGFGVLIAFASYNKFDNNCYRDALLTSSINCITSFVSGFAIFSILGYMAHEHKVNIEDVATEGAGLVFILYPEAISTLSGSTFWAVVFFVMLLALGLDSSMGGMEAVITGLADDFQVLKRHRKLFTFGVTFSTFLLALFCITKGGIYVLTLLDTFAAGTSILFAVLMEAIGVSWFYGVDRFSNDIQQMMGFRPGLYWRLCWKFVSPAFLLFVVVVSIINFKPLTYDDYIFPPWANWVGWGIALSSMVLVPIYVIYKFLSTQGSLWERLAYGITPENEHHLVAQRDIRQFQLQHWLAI
Sequence of Nociceptin receptor (Homo sapiens) (P41146 whole entry): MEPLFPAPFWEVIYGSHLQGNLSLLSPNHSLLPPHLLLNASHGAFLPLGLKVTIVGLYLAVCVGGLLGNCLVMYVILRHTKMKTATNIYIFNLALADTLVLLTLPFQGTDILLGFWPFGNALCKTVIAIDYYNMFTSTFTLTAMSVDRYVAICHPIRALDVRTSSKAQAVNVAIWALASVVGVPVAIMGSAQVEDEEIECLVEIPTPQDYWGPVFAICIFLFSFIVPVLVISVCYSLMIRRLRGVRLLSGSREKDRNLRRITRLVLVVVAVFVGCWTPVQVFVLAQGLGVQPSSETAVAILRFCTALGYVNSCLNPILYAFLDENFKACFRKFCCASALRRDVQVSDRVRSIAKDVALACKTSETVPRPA
Sequence of Galanin receptor type 2 (Homo sapiens) (O43603 whole entry): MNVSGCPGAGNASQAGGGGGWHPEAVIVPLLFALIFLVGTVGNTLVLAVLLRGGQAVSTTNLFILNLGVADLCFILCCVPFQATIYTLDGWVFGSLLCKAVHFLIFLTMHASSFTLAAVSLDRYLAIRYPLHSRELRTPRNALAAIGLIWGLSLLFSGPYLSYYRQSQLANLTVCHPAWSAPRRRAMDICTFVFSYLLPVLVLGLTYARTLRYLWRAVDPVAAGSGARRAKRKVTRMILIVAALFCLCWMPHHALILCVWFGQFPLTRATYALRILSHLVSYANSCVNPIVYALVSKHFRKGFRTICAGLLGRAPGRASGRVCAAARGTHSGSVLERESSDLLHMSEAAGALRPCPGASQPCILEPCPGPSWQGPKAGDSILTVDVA
Sequence of C-C chemokine receptor type 1 (Homo sapiens) (P32246 whole entry): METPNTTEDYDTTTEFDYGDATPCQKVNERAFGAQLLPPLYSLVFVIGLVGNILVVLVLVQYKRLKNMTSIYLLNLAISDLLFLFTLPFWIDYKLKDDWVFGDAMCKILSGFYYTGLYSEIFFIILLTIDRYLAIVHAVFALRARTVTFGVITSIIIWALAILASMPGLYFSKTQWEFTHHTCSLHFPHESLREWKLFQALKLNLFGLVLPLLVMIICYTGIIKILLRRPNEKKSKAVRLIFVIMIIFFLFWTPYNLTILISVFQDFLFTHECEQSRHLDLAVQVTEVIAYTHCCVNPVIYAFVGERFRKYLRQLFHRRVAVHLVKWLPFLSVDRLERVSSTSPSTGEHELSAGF

Work on `COC(=O)N1CCC(CN(C2Cc3cc(C#N)ccc3N(Cc3cncn3C)C2)S(=O)(=O)c2ccccn2)CC1` (stereo unspecified) yielded a half-life [1] of 17 min, an inhibition [2] of 64% and a Cmax [3] of 4.5 µM. For the same compound, the Activity [4] was “Non-toxic”, the inhibition [5] was “inactive” and the inhibition [6] was “inactive”. For the same compound, the Activity [7] was “Non-toxic”, the inhibition [8] was “inactive” and the inhibition [9] was “inactive”. The inhibition [10] was “inactive”, the IC50 [11] was 0.58 nM and the inhibition [12] was “inactive”. For the same compound, the inhibition [13] was “inactive”, the Activity [14] was “Non-toxic” and the Activity [15] was “Non-toxic”. For the same compound, the Activity [16] was “Non-toxic”, the Activity [17] was “Non-toxic” and the inhibition [18] was “inactive”. The inhibition [19] was “inactive”, the inhibition [20] was “inactive” and the inhibition [21] was “inactive”. The Activity [22] was “Non-toxic”, the half-life [23] was 41 min and the inhibition [24] was “inactive”. The EC50 [25] was 16 nM, the EC50 [26] was 15 nM and the inhibition [27] was “inactive”. For the same compound, the Papp A→B [28] was 1.1 ×10⁻⁶ cm/s, the Activity [29] was “Active” and the inhibition [30] was “inactive”. The inhibition [31] was “inactive”.
